# Source: PubChem BioAssay (The Scripps Research Institute Molecular Screening Center)
# Only some compounds are listed: those with a hit (about 1.9% of all), similar ones and a draw of the others.
# CHRM4 PAM – human M4 muscarinic receptor positive allosteric modulators, primary screen, CHO-K1 cells, Fluo-8 calcium fluorescence; CHO-K1 hM4/Gqi5, ACh EC20; 0% = ACh EC20, 100% = maximal ACh; activation, % at 3 µM; hit rate 0.4% among 360,000; AID 624126, 2012;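 active = activation above its plate's cutoff, the mean activation of sample wells plus 3 SD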
# M4 ag – human M4 muscarinic receptor agonists, primary screen, CHO-K1 cells, Fluo-8 calcium fluorescence; CHO-K1 hM4/Gqi5; vehicle 0%, full acetylcholine response 100%; activation, % at 3 µM; hit rate 0.14% among 360,000; AID 624127, 2012;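 active = activation above the run mean over all test wells plus 3 SD, cut at about 32% in these data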;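 also: peak over basal fluorescence ratio per well then scaled between controls; 0% = DMSO wells and 100% = acetylcholine at EC100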
# M5 ag – human M5 muscarinic receptor agonists, primary screen, CHO-K1 cells, Fluo-8 calcium fluorescence. CHO-K1 hM5 cells; 0% DMSO wells, 100% maximal acetylcholine response. activation, % at 3 µM. hit rate 0.19% among 360,000. AID 624037, 2012;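 active = activation above the run's mean over test compounds plus 3 SD, cut at about 23% in these data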;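 also: signal is peak over basal fluorescence ratio across the kinetic read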
# Target sequence (P08912 whole entry, looked up): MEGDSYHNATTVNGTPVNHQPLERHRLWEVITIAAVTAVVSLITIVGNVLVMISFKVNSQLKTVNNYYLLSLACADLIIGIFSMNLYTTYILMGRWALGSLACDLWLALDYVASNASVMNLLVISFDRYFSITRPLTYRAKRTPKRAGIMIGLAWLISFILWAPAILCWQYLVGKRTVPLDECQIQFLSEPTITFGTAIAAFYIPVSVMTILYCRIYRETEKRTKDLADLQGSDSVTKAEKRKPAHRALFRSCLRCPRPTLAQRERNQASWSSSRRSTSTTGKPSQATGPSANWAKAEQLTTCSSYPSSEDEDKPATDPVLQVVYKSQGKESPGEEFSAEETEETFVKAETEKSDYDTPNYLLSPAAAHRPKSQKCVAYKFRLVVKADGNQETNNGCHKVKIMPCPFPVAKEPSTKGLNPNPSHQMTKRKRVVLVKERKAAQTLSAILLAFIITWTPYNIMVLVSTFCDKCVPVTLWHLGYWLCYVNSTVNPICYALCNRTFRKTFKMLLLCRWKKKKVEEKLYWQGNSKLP
# CHRM5 PAM – human M5 muscarinic receptor positive allosteric modulators, primary screen, CHO-K1 cells, Fluo-8 calcium fluorescence; Muscarinic acetylcholine receptor M5 (Homo sapiens), P08912; CHO-K1 hM5, ACh EC20 PAM; 0% = ACh EC20, 100% = ACh EC100; activation, % at 3 µM; hit rate 0.3% among 360,000;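 active = activation above the run cutoff, the mean activation of all test compounds plus 3 SD, cut at about 18% in these data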
#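 Assay system – human M5 receptor in CHO-K1 cells · Read-out – % activation, ACh-normalized · Technique – Fluo-8 calcium fluorescence · Dosing – single-point, 3 µM nominal · Incubation – Fluo-8 loading 80 min at 37 °C plus 30 min room temperature · Repeats – singlicate, one well per test compound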
# M4 antag – human M4 muscarinic receptor antagonists, primary screen, CHO cells, Fluo-8 calcium fluorescence; AID 624125, 2012; hit rate 0.73% among 360,000; Muscarinic acetylcholine receptor M4 (Homo sapiens), P08173; inhibition, % at 3 µM; CHO-hM4 cells, ACh EC80;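 active = inhibition above its plate's cutoff, the mean inhibition of sample wells plus 3 SD, cut at about 27% in these data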;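 also: 0% = acetylcholine EC80 with DMSO and 100% = DMSO without agonist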
# CHRM5 antagonist – human M5 muscarinic receptor antagonists, primary screen, CHO cells, Fluo-8 calcium fluorescence | CHO-hM5 cells, ACh EC80 | inhibition, % at 3 µM | hit rate 0.59% among 360,000 | AID 624040, 2012;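 active = inhibition above a per-plate cutoff, the mean of that plate's test compounds plus 3 SD, cut at about 27% in these data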;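 also: 0% = acetylcholine EC80 with DMSO and 100% = DMSO without agonist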
# The depositor's hits bear a star; ! = repeats disagree.
SMILES,CHRM4 PAM,M4 ag,M5 ag,CHRM5 PAM,M4 antag,CHRM5 antagonist
N=C(N)c1ccc(O)cc1,27.6*,1.5,0.2,0.8,-8.8,-2.1
O=C(c1ccncc1)c1ccc(Br)cc1,35.2*,-0.1,1.7,-0.4,9.5,-7.1
CCSc1nncn1/N=C/c1ccc(OC)c(OC)c1,9.1,0.2,-1.7,-0.2,1.0,-2.2
Cc1cccc(C)c1OCCCCN1CCNCC1,7.8,2.8,-0.4,4.2,-8.6,5.0
C#CC[N+]1(CC#Cc2ccccc2)CCCCC1,-5.2,2.0,-16.5,2.4,-7.8,1.5
CCSc1nc2c(c(=O)n1CC)SC(C)C2 (stereo not drawn),20.5,-3.3,-5.5,0.4,-3.8,2.3
Cc1ccc(S(=O)(=O)N(CC(=O)Nc2ccccc2)C(=O)N2CCN(C)CC2)cc1,19.7*,-0.1,0.5,3.1,1.0,1.6
C[N+]1(CC#CC(O)(c2ccccc2)c2ccccc2)CCCC1,-17.7,0.3,-7.6,-18.1,98.9*,98.8*
CC(C)NC(=O)c1cc2c(C(F)(F)F)nn(C)c2s1,8.3,0.9,-2.3,9.0,-14.6,-5.7
O=C(O)C(Cc1c[nH]c2ccccc12)NS(=O)(=O)c1ccc(F)cc1 (stereo not drawn),-5.5,1.4,1.1,0.2,2.3,-6.6
CCCC(O)(CCN1CCOCC1)c1ccc(Br)cc1 (stereo not drawn),-26.8,-0.3,-6.9,-18.5,43.8*,19.0
NC(=O)N/N=C/c1ccccc1OCC(=O)NCc1ccccc1,15.0,2.4,1.8,8.5,-0.1,-12.8
OCCSc1nncn1/N=C/c1c[nH]c2ccccc12,10.2,0.6,-1.0,0.9,14.4,-0.6
CN1CCN(NC(=O)C2CC2)CC1,24.1,2.1,-5.6,5.0,32.5*,-1.6
CN1C(=O)CSC1=Nc1ccc(F)cc1,14.3*,0.6,-1.8,5.3,-20.1,5.7
O=C(NC1CCCC1)C(C1CC1)n1c(C2CC2)nc2ccccc21 (stereo not drawn),23.4*,1.2,-0.5,2.6,-12.9,0.3
O=C(CSc1ccc2ccccc2n1)NCCC1=CCCCC1,-6.4,-1.5,-7.7,-13.4,-11.8,30.5*
Cc1sc2ncnc(N3CCC(C(=O)Nc4ccc(Cl)cc4Cl)CC3)c2c1C,38.3*,13.3,-0.1,5.1,0.0,0.0
COC(=O)C(=Cc1ccncc1)c1cccc2ccccc12,-1.6,-0.9,-1.6,-3.2,-7.7,-5.1
O=C1OCC2=C1C(c1ccc3c(c1)OCO3)Sc1ccccc1N2 (stereo not drawn),-3.0,2.4,-10.2,-0.8,-0.1,-8.8
N#Cc1nc(-c2ccc(F)cc2)oc1N1CCN(C(=O)c2ccco2)CC1,-1.9,1.3,-3.5,-8.7,-12.4,12.7
CCCCNc1nc(NCc2ccccc2)nc2ccccc12,-17.9,105.4*,80.1*,-24.8,90.0*,82.2*
CCN(CC)c1ccc(C2C(C(=O)OCCOC)=C(C)NC3=C2C(=O)CCC3)cc1 (stereo not drawn),-19.5,1.3,-7.1,-14.6,34.8*,21.8
Cc1cc(C)nc(Sc2c(F)c(F)c(C(F)(F)F)c(F)c2F)n1,4.7,0.1,0.7,-4.3,-2.5,-8.5
CCCCn1c(-c2ccc([N+](=O)[O-])cc2)n[nH]c1=S,-24.2,0.7,-7.3,-20.5,95.4*,46.0*
CC(=O)NCCc1nc2ccccc2n1Cc1ccc(Cl)cc1,-6.5,0.7,-1.0,-3.3,13.3,3.5
Cc1nc2ccccn2c1-c1csc(Nc2cccc(O)c2)n1,-10.6,13.2,2.6,-14.3,-1.8,5.6
CCN(CC)CCN1c2ccccc2Sc2ccccc21,-17.8,3.4,-7.4,-18.4,89.0*,99.1*
